Source: PubChem
Many of the other results were omitted from the sample, so hits are more common in it than they were.
LANA-nucl inh – LANA-nucleosome interaction inhibition. z-score (concentration not given with the values). AID 720717. 51,000 compounds, 0.3% hits. FITC-LANA1-23 / chicken nucleosome fluorescence polarization; hits give low values;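 active means both repeat wells score below -2 in polarization z-score versus plate sample wells, excluding overly bright wells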
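Assay system: FITC-LANA peptide and chicken nucleosomes; input: 240 nM purified chicken nucleosomes (480 nM peptide binding sites), final; also added: 50 nM FITC-LANA1-23 probe; medium: TEN-BT buffer, pH 7.5; doses: pin-transferred compound, 100 nL; times: 10–45 min, room temperature; technique: fluorescence polarization; replication: duplicates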
BasE inh – blocks the Acinetobacter baumannii siderophore enzyme BasE; purified BasE, fluorescence polarization binding displacement; inhibition, % (test concentration not listed); 84,000 compounds, 0.1% hits; AID 485350; in the data active means inhibition above about 25%, passing the limit was not always enough
Numbers stand for hits; n = inactive; x = no result given.

SMILES	LANA-nucl inh	BasE inh
NC(=O)Cn1c2[n+](c3ccccc31)CC(O)CS2 (stereo unspecified)	-2.4	n
CN1CC=C2C(C#N)=C(N)C(C#N)(C#N)C(CCc3ccccc3)C2C1 (stereo unspecified)	-2.9	n
C(=N\n1c(-c2ccco2)csc1=Nc1cccnc1)/c1ccccn1	x	n
Cc1ccc(C)n1-c1ccsc1C(=O)CC#N	n	x
COc1ccc(N2CCN(C(=O)c3ccccc3OC)CC2)cc1	n	n
CC1=CC(=O)C=C(C)C1=NS(=O)(=O)c1ccccc1	x	26
Cc1nn(-c2ccc(F)cc2)c(C)c1/C=C/C(=O)OCC(=O)Nc1sccc1C#N	x	n
COc1ccc(N2CCN(C(=O)c3ccc(-n4cnnc4)cc3Cl)CC2)cc1	-2	n
Cc1cccc(OCC(=O)N(Cc2ccco2)Cc2ccco2)c1	n	28
CC(C)CC1C2CN(Cc3ccccc3)CC=C2C(C#N)=C(N)C1(C#N)C#N (stereo unspecified)	n	n
CC(=O)N(C(C)=O)N1C(=O)c2cccc3c(N4CCOCC4)ccc(c23)C1=O	x	n
O=C(O)CC1S/C(=N/N=C/c2ccccc2)NC1=O (stereo unspecified)	n	n
Cn1nc(-c2ccccc2)ccc1=O	n	n
O=C(O)Cc1nonc1NCn1nnc2ccccc21	n	40
Cc1ccccc1NC(=O)NC(C)(C)CC(C)(C)C	n	n
O=C(N=C1N=C2C=CC=CN2Cc2ccccc21)c1ccncc1	x	n
CCCN1CC=C2C(C#N)=C(N)C(C#N)(C#N)C(c3cccc(OC)c3)C2C1 (stereo unspecified)	n	n
COc1ccc(C(=O)COC(=O)CSc2nc(C)cc(C)n2)cc1OC	x	n
O=C1N/C(=N/N=C\c2[nH]ncc2Br)SC1c1ccccc1 (stereo unspecified)	n	27
O=C(CCN1C(=O)/C(=C\C=C\c2ccco2)SC1=S)Nc1ccc(C(=O)O)c(O)c1	n	33
O=C(O)c1cc(-c2ccccc2)nc2c1cnn2Cc1ccncc1	x	99
O=C(NCCS(=O)(=O)N1CCN(c2ccccc2)CC1)c1ccccc1	n	n
O=C1S/C(=C/c2ccccc2F)C(=O)N1CN1CCCCC1	x	n
Cc1ccc(C)c(-n2nnnc2SCC(=O)Nc2cc(C(N)=O)cc(C(N)=O)c2)c1	x	n
COc1ccc(S(=O)(=O)Nc2ccc(S(=O)(=O)N3CCCC3)cc2)cc1Cl	n	n
SMILES	LANA-nucl inh	BasE inh
N#Cc1c(=O)n(O)c2ccccc2[n+]1[O-]	-13	n
O=C(O)C1Nc2c(I)cccc2C2C=CCC12 (stereo unspecified)	n	47
FC(F)(F)Oc1ccccc1C=Nc1ccc(Cl)cc1	x	n
COc1cc(/C=N/OCC(=O)N2C(C)CCCC2C)ccc1OC(F)F (stereo unspecified)	x	n
O=C1C=CC(=O)c2c(Cl)ccc(Cl)c21	n	80
O=C(Nc1ccc2c(c1)oc1ccccc12)C1CCCO1 (stereo unspecified)	n	n
O=C(Cn1cc(/C=N/NC(=S)Nc2ccccc2)c2ccccc21)NCc1ccco1	n	n
CSc1ccccc1NC(=O)CN(C)C(C)C(=O)Nc1cccc(C#N)c1 (stereo unspecified)	x	n
O=C(NCCCO)Nc1ccc2nc(-c3ccco3)c(-c3ccco3)nc2c1	-3	n
Cc1ccc(S(=O)(=O)N2CCC[C@H]2C(=O)OCc2c(C)noc2C)cc1	x	n
CCN(CC)S(=O)(=O)c1ccc(C(=O)NCC(=O)OC)cc1	x	n
NC(=O)c1ccsc1NC(=O)COC(=O)c1ccccc1	x	40
C=CCN1C(=O)NC(=O)/C(=C\c2cn(Cc3ccccc3)c3ccccc23)C1=O	x	n
CSc1scc2c1C(=O)CC(C)(C)C2	x	n
Cc1cccc(N2CC(C(=O)OCn3nnc4ccccc4c3=O)CC2=O)c1C (stereo unspecified)	x	n
CSc1nn(-c2ccccc2)cc1-c1noc(-c2ccc(C(F)(F)F)cc2)n1	n	n
O=C(O)c1ccc(N=Cc2cn(-c3ccccc3)nc2-c2cccs2)cc1	x	n
Cc1ccccc1Nc1nc(N)nc(CSCC(=O)N2CCc3ccccc32)n1	x	n
CCCNC(=O)Cn1nc(CC)n2c(cc3ccccc32)c1=O	n	n
O=C(CSCc1ccccc1)Nc1cc(=O)[nH]c(=O)[nH]1	n	n
COc1cc(/C=C/C(=O)OCC(=O)Nc2cccc(F)c2)ccc1O	x	n
CC(C)N1CC=C2C(C1)C(c1ccccc1Cl)C(C#N)=C(N)C2(C#N)C#N (stereo unspecified)	-2.3	26
Cc1cccc2[nH]ncc12	n	25
CS(=O)c1scc(-c2ccc(Cl)cc2)c1C#N (stereo unspecified)	n	29
Cc1cc2c(n1-c1ccc(C(=O)NCCc3cccs3)cc1)CCCC2	n	n
SMILES	LANA-nucl inh	BasE inh
O=C(CSc1n[nH]c(=O)[nH]c1=O)Nc1ccc(Br)cc1Br	x	n
CC(C)(C)C1CCC(=NNC(=O)c2ccccc2O)CC1 (stereo unspecified)	n	n
Cc1ccc(C)n1-c1ccc(C(=O)O)cc1O	n	47
CC1(C)CC(=O)c2cc(C#N)c(SCc3ccccc3)nc2C1	x	n
CCN(Cc1nc2ccccc2c(=O)[nH]1)Cc1nc2cc(C(F)(F)F)ccc2c(=O)[nH]1	x	n
CN(C)c1ccc2nc3ccc(=[N+](C)C)cc-3sc2c1	-2.4	x
O=C(/C=C/c1ccccc1)Nn1cnc2c(cnn2-c2ccccc2)c1=O	n	n
Cc1cc(C)nc(Nc2n[nH]c(-c3cccnc3)n2)n1	n	27
C/C(=C\C(=O)c1cccnc1)Nc1ccccc1O	n	29.6
Cc1oc(-c2ccccc2)nc1C(=O)OCC(=O)c1ccc(Cl)cc1	x	n
CCN(CC)c1ccc(/C=C2\N=C(SC)SC2=O)cc1	-2.6	n
NS(=O)(=O)c1ccc(N2CCOCC2)c(C(=O)O)c1	x	n
Cc1ccccc1OCC1=NN2C(=N)/C(=C\c3ccc(SCc4ccco4)o3)C(=O)N=C2S1	n	n
O=C(CSc1n[nH]c(=O)[nH]c1=O)Nc1ccccc1C(=O)c1ccccc1	x	38
Brc1ccc2ncnc(N3CCCCCC3)c2c1	n	n
Cn1nccc1C(N)c1ccccc1 (stereo unspecified)	n	26
CCOC(=O)N1CCN(S(=O)(=O)N2CCCC(C(=O)NCCC(C)C)C2)CC1 (stereo unspecified)	n	n
COC(=O)CCc1nc2ccccc2[nH]1	n	n
COCCNC(=O)c1cc2ccccc2o1	n	n
CN1C(=S)Cc2cc(Br)ccc21	x	n
CCN=C1SC(C(=O)Nc2ccc(Br)cc2)CC(=O)N1CC (stereo unspecified)	n	n
Cc1nc(-c2cccc(NS(=O)(=O)c3cccs3)c2)cs1	x	n
CC(=O)N1N=C(c2cccc(I)c2)OC1c1ccncc1 (stereo unspecified)	n	59
O=C(Nn1cnc2c(cnn2-c2ccccc2)c1=O)c1ccccc1	-2.1	n
CCCCC/C=C\C/C=C\CCCCCCCC(=O)O[C@@H](CO)COC(=O)CCCCCCCCCCCCCCCCC	n	n
O=C(O)CC1(CC(=O)Nc2cccc(CO)c2)CCCC1	x	n
Cc1cccc(N2C(=O)c3cccc4c(N5CCNCC5)ccc(c34)C2=O)c1	n	n
O=C1c2cccc3c(N4CCCCC4)ccc(c23)C(=O)N1c1ccccn1	-6.2	n
S=c1n(CN2CCOCC2)nc(-c2cccs2)n1CC1CCCO1 (stereo unspecified)	x	n
CSC1=NCCN1C(=O)C1c2ccccc2Oc2ccccc21	n	n
